Measured values: ChEMBL document CHEMBL1152380, “The synthesis and biological evaluation of a novel series of C7 non-basic substituted fluoroquinolones as antibacterial agents” (2009)
Converted amounts (≈) assume the structure as drawn.

What was measured:
Assay type in all cases: functional
Staphylococcus aureus [1] = assay: Antibacterial activity against multidrug-resistant Staphylococcus aureus clinical isolates by microbroth dilution technique
Staphylococcus aureus [2] = assay: Antibacterial activity against Staphylococcus aureus ATCC 25923 by microbroth dilution technique
Outline: (§1)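 MIC, taken as the lowest drug concentration that prevents visible growth, determined by broth microdilution following the National Committee for Clinical and Laboratory Standards method. Strains were reference strains from the American Type Culture Collection or clinical isolates from the hospital culture collection.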

Streptococcus pneumoniae [3] = assay: Antibacterial activity against Streptococcus pneumoniae ATCC 49619 by microbroth dilution technique
Outline: (§2)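 Broth microdilution run to the National Committee for Clinical and Laboratory Standards method. MIC is taken as the lowest drug concentration that prevents visible bacterial growth. Strains were clinical isolates from a hospital culture collection or ATCC reference strains.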

Enterococcus faecalis = assay: Antibacterial activity against Enterococcus faecalis ATCC 29212 by microbroth dilution technique; outline: as §1
Pseudomonas aeruginosa [4] = assay: Antibacterial activity against multidrug-resistant Pseudomonas aeruginosa clinical isolates by microbroth dilution technique
[5] = test system: Staphylococcus epidermidis; assay: Antibacterial activity against Staphylococcus epidermidis ATCC 12228 by microbroth dilution technique; outline: as §1
Streptococcus pneumoniae [6] = assay: Antibacterial activity against multidrug-resistant Streptococcus pneumoniae clinical isolates by microbroth dilution technique
Escherichia coli = assay: Antibacterial activity against Escherichia coli ATCC 25922 by microbroth dilution technique; outline: as §1
Pseudomonas aeruginosa [7] = assay: Antibacterial activity against Pseudomonas aeruginosa ATCC 27853 by microbroth dilution technique; outline: as §2
[8] = Staphylococcus aureus, ATCC 25923, read-out: MIC
[9] = Streptococcus pneumoniae, ATCC 49619, read-out: MIC
[10] = Enterococcus faecalis, ATCC 29212, read-out: MIC
[11] = Pseudomonas aeruginosa, read-out: MIC
[12] = Staphylococcus epidermidis, ATCC 12228, read-out: MIC
[13] = Streptococcus pneumoniae, read-out: MIC
[14] = Escherichia coli, ATCC 25922, read-out: MIC
[15] = Pseudomonas aeruginosa, ATCC 27853, read-out: MIC

| Compound | MIC (Staphylococcus aureus [1]) [µg/mL] | MIC (Staphylococcus aureus [2]; [8]) [µg/mL] | MIC (Streptococcus pneumoniae [3]; [9]) [µg/mL] | MIC (Enterococcus faecalis; [10]) [µg/mL] | MIC (Pseudomonas aeruginosa [4]; [11]) [µg/mL] | MIC [5, 12] [µg/mL] | MIC (Streptococcus pneumoniae [6]; [13]) [µg/mL] | MIC (Escherichia coli; [14]) [µg/mL] | MIC (Pseudomonas aeruginosa [7]; [15]) [µg/mL] | MIC (Staphylococcus aureus [2]) [µg/mL] | MIC (Streptococcus pneumoniae [3]) [µg/mL] | MIC (Enterococcus faecalis) [µg/mL] | MIC (Pseudomonas aeruginosa [4]) [µg/mL] | MIC [5] [µg/mL] | MIC (Streptococcus pneumoniae [6]) [µg/mL] | MIC (Escherichia coli) [µg/mL] | MIC (Pseudomonas aeruginosa [7]) [µg/mL] |
| --- | --- | --- | --- | --- | --- | --- | --- | --- | --- | --- | --- | --- | --- | --- | --- | --- | --- |
| O=C(O)c1cn(C2CC2)c2nc(N3CC4CC3CS4(=O)=O)c(F)cc2c1=O (stereo not given) | > 32 | 0.016 (≈ 0.0407 µM) | 0.063 (≈ 0.16 µM) | 0.063 (≈ 0.16 µM) | 32 (≈ 81.3 µM) | 0.5 (≈ 1.27 µM) | 0.031 (≈ 0.0788 µM) | 0.125 (≈ 0.318 µM) | 8 (≈ 20.3 µM) |  |  |  |  |  |  |  |  |
| C[C@@H](O)[C@@H]1C[C@@H](O)CN1c1nc2c(cc1F)c(=O)c(C(=O)O)cn2C1CC1 | > 32 | 32 (≈ 84.8 µM) | 2 (≈ 5.3 µM) | 2 (≈ 5.3 µM) | 32 (≈ 84.8 µM) | > 32 | 8 (≈ 21.2 µM) | 16 (≈ 42.4 µM) | 32 (≈ 84.8 µM) |  |  |  |  |  |  |  |  |
| O=C(O)c1cn(C2CC2)c2cc(N3CCNCC3)c(F)cc2c1=O [CIPROFLOXACIN] |  |  |  | 0.5 (≈ 1.51 µM) |  | 0.5 (≈ 1.51 µM) |  |  |  |  |  |  |  |  |  |  |  |
| CN[C@H](CC(C)C)C(=O)N[C@H]1C(=O)N[C@@H](CC(N)=O)C(=O)N[C@H]2C(=O)N[C@H]3C(=O)N[C@H](C(=O)N[C@H](C(=O)O)c4cc(O)cc(O)c4-c4cc3ccc4O)[C@H](O)c3ccc(c(Cl)c3)Oc3cc2cc(c3O[C@@H]2O[C@H](CO)[C@@H](O)[C@H](O)[C@H]2O[C@H]2C[C@](C)(N)[C@H](O)[C@H](C)O2)Oc2ccc(cc2Cl)[C@H]1O [VANCOMYCIN] |  |  | 1 (≈ 0.69 µM) | 0.5 (≈ 0.345 µM) |  |  | 2 (≈ 1.38 µM) |  |  |  |  |  |  |  |  |  |  |
| COC(=O)[C@@H]1C[C@@H](n2cc(Cc3ccccc3)nn2)CN1c1nc2c(cc1F)c(=O)c(C(=O)O)cn2C1CC1 | > 32 | > 32 | 4 (≈ 7.51 µM) | 16 (≈ 30 µM) | 32 (≈ 60.1 µM) | > 32 | 8 (≈ 15 µM) | 32 (≈ 60.1 µM) | 32 (≈ 60.1 µM) |  |  |  |  |  |  |  |  |
| O=C(O)c1cn(C2CC2)c2nc(N3CCC[C@H]3Cn3cc(-c4ccccc4)nn3)c(F)cc2c1=O |  | 1 (≈ 2.11 µM) |  | 4 (≈ 8.43 µM) |  | > 32 |  | > 32 | > 32 |  |  |  |  |  |  |  |  |
| O=C(O)c1cn(C2CC2)c2nc(N3CC4CC3C[S+]4[O-])c(F)cc2c1=O (stereo in doubt; 6.28) | > 32 |  |  |  |  |  | 0.25 (≈ 0.662 µM) | 1 (≈ 2.65 µM) | 32 (≈ 84.8 µM) | 4 (≈ 10.6 µM) | 0.5 (≈ 1.32 µM) | 1 (≈ 2.65 µM) | 32 (≈ 84.8 µM) | 4 (≈ 10.6 µM) |  |  |  |
| COC(=O)[C@@H]1C[C@@H](O)CN1c1nc2c(cc1F)c(=O)c(C(=O)O)cn2C1CC1 | > 32 | 2 (≈ 5.11 µM) | 0.5 (≈ 1.28 µM) | 1 (≈ 2.56 µM) | 32 (≈ 81.8 µM) | 16 (≈ 40.9 µM) | 0.5 (≈ 1.28 µM) | 8 (≈ 20.4 µM) | 32 (≈ 81.8 µM) |  |  |  |  |  |  |  |  |
| COC(=O)[C@@H]1C[C@@H](n2cc(CO)nn2)CN1c1nc2c(cc1F)c(=O)c(C(=O)O)cn2C1CC1 | > 32 | 4 (≈ 8.47 µM) | 1 (≈ 2.12 µM) | 0.5 (≈ 1.06 µM) | > 32 | 8 (≈ 16.9 µM) | 1 (≈ 2.12 µM) | 4 (≈ 8.47 µM) | 32 (≈ 67.7 µM) |  |  |  |  |  |  |  |  |
| C[C@H](O)[C@@H]1C[C@@H](O)CN1c1nc2c(cc1F)c(=O)c(C(=O)O)cn2C1CC1 | > 32 | 16 (≈ 42.4 µM) | 1 (≈ 2.65 µM) | 4 (≈ 10.6 µM) | 32 (≈ 84.8 µM) | 32 (≈ 84.8 µM) | 2 (≈ 5.3 µM) | 8 (≈ 21.2 µM) | 32 (≈ 84.8 µM) |  |  |  |  |  |  |  |  |
| O=C(O)c1cn(C2CC2)c2nc(N3CCC[C@H]3Cn3cc(CO)nn3)c(F)cc2c1=O | > 32 | 32 (≈ 74.7 µM) | 8 (≈ 18.7 µM) | 4 (≈ 9.34 µM) | 32 (≈ 74.7 µM) | 32 (≈ 74.7 µM) | 4 (≈ 9.34 µM) | 32 (≈ 74.7 µM) | 32 (≈ 74.7 µM) |  |  |  |  |  |  |  |  |
| O=C(O)c1cn(C2CC2)c2nc(N3CC4CC3C[S+]4[O-])c(F)cc2c1=O (stereo in doubt; 6.26) |  |  |  |  | 32 (≈ 84.8 µM) |  |  |  |  | 1 (≈ 2.65 µM) | 0.125 (≈ 0.331 µM) | 0.25 (≈ 0.662 µM) |  | 1 (≈ 2.65 µM) | 0.125 (≈ 0.331 µM) | 0.5 (≈ 1.32 µM) | 16 (≈ 42.4 µM) |
| O=C(O)c1cn(C2CC2)c2nc(N3CC4CC3CS4)c(F)cc2c1=O (stereo not given) | > 32 | 0.016 (≈ 0.0443 µM) | 0.031 (≈ 0.0858 µM) | 0.125 (≈ 0.346 µM) | 32 (≈ 88.5 µM) | 0.125 (≈ 0.346 µM) | 0.031 (≈ 0.0858 µM) | 0.125 (≈ 0.346 µM) | 2 (≈ 5.53 µM) |  |  |  |  |  |  |  |  |
| O=C(O)c1cn(C2CC2)c2nc(N3CCC[C@H]3CO)c(F)cc2c1=O | > 32 | 0.5 (≈ 1.44 µM) | 0.5 (≈ 1.44 µM) | 0.5 (≈ 1.44 µM) | 32 (≈ 92.1 µM) | 8 (≈ 23 µM) | 0.5 (≈ 1.44 µM) | 2 (≈ 5.76 µM) | 32 (≈ 92.1 µM) |  |  |  |  |  |  |  |  |
| CC(C)(C)OC(=O)N1CC2CC1CN2c1nc2c(cc1F)c(=O)c(C(=O)O)cn2C1CC1 (stereo not given) | > 32 | 0.25 (≈ 0.562 µM) | 2 (≈ 4.5 µM) | 0.5 (≈ 1.12 µM) | 32 (≈ 72 µM) | 4 (≈ 9 µM) | 0.5 (≈ 1.12 µM) | 4 (≈ 9 µM) | 32 (≈ 72 µM) |  |  |  |  |  |  |  |  |
| O=C(O)c1cn(C2CC2)c2nc(N3C[C@@H](O)[C@H](O)C3)c(F)cc2c1=O | > 32 | 4 (≈ 11.5 µM) | 2 (≈ 5.73 µM) | 2 (≈ 5.73 µM) | 32 (≈ 91.6 µM) | > 32 | 2 (≈ 5.73 µM) | 4 (≈ 11.5 µM) | 32 (≈ 91.6 µM) |  |  |  |  |  |  |  |  |
| O=C(O)c1cn(C2CC2)c2nc(N3C[C@H](O)C[C@H]3CO)c(F)cc2c1=O | > 32 | 16 (≈ 44 µM) | 8 (≈ 22 µM) | 4 (≈ 11 µM) | 32 (≈ 88.1 µM) | > 32 | 8 (≈ 22 µM) | 32 (≈ 88.1 µM) | 32 (≈ 88.1 µM) |  |  |  |  |  |  |  |  |
